Shown are actives, neighbours in structure and some others; about 4.1% of the full set was active somewhere.
UBC13 polyUb – blocks human UBC13 polyubiquitin chain formation | TR-FRET | inhibition, % at 20 µM | P61088 | 330,000 tested, 0.47% active; in the data active means inhibition above about 45%, passing the limit was not always enough
Mdm2 MdmX PPI – human Mdm2/MdmX binding inhibition | SaOS-2 split-luciferase Mdm2/MdmX complementation, luminescence | 330,000 tested, 3% active | AID 485346 | O15151+Q00987 | inhibition, % at 8 µM;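 active means inhibition of at least 50% at 8 µM in the primary screen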
UPR XBP1 act – adaptive UPR (XBP1) activation. CHO-XBP1 luciferase reporter, IRE1-XBP1 UPR activation, luminescence; percent of tunicamycin response, DMSO as zero. activation, % at 20 µM. 330,000 tested, 0.33% active;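 active means versus positive control, 20 µM dose yields 30% or more activation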;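 further: 100% = tunicamycin at 10 µg/mL and 0% = DMSO only wells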
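Material: IRE1-XBP1 luciferase reporter CHO line / Quantity: one thousand reporter cells per well / Buffer or medium: F12 with 10% serum / Compound: 20 µM single concentration, DMSO 1% / Times: 6 h treatment, 37 °C / Detection: Steady-Glo luciferase glow luminescence, 10 min after reagent addition / Benchmarks: tunicamycin high, DMSO low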
Apaf1 inhib – blocks human Apaf-1 apoptosome activity. O14727. reconstituted apoptosome caspase-3 activity, DEVD-Rh110 fluorescence. inhibition, % at 20 µM. 330,000 tested, 0.71% active; active means inhibition of at least 40% at 20 µM;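 further: plate controls were DMSO wells for no effect and DEVD-CHO caspase inhibitor wells for full effect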
Target sequence (O14727 whole entry, looked up): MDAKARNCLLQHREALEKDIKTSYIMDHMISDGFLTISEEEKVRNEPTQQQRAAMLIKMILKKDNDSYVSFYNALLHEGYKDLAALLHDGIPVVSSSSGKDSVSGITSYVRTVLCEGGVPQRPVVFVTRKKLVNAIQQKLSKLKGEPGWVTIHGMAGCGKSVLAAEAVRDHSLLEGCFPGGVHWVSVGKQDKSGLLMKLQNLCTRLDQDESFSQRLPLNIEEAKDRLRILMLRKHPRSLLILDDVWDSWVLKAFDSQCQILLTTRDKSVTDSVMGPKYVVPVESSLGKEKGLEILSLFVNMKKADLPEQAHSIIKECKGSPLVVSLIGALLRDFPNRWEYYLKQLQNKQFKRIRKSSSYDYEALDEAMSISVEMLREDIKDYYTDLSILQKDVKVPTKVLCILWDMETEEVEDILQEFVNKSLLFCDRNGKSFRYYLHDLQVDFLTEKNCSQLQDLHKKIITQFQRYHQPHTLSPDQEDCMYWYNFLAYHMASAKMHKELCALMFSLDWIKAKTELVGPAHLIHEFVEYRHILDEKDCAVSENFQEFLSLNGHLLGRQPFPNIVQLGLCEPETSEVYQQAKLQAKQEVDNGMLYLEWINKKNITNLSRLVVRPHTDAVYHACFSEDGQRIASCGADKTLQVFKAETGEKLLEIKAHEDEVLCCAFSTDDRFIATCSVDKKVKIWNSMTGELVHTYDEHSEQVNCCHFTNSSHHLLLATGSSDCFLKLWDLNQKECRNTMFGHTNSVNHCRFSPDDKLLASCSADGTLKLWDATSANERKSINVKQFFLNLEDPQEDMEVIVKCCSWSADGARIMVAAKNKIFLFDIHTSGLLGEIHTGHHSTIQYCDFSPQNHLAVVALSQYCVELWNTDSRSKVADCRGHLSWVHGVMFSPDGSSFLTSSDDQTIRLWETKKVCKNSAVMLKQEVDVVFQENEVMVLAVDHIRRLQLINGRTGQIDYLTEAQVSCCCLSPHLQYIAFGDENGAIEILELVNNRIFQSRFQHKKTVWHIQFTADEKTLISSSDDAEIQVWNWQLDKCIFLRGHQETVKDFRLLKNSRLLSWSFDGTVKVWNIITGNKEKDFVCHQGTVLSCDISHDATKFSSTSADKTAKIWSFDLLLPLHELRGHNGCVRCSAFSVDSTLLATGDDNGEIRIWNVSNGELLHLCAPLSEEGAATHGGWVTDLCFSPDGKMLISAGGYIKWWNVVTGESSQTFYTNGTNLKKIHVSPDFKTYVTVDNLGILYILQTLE
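Material: cell-free apoptosome with Apaf-1, procaspase-3 and caspase-9; Buffer or medium: Hepes pH 7.5 with detergent and BSA; Reagent: cytochrome c trigger plus (Z-DEVD)2-Rh110 caspase-3 substrate; Times: compound with Apaf-1, dATP, procaspase-3 30 min, then 50 min reaction, room temperature; Technique: Rh110 fluorescence intensity.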
CHOP UPR activ – apoptotic UPR (CHOP) activation; CHO-CHOP luciferase reporter, luminescence; percent of tunicamycin response over DMSO baseline; activation, % at 10 µM; 330,000 tested, 0.34% active;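 active means at 10 µM dose, activation of 40% or more, normalized to positive control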;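 further: 100% = tunicamycin at 10 µg/mL and 0% = DMSO alone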
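System: CHO-CHOP luciferase reporter cell line; amount: 500 cells/well; buffer or medium: F12 medium containing 10% fetal bovine serum; incubation: 6 h compound exposure at 37 °C after overnight seeding; measured by: luciferase luminescence after 10 min with Steady-Glo reagent; evaluation: % reporter activation, DMSO baseline versus tunicamycin full activation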
Mdm2-MdmX conf – human Mdm2/MdmX binding inhibition, confirmed; inhibition, % at 8 µM; shares compounds with Mdm2 MdmX PPI; 10,000 tested, 55% active; luminescent assay; in the data active means inhibition above about 40%
Full FLuc ctr – inhibits full-length luciferase, flagging false Mdm2/MdmX hits; shares compounds with Mdm2 MdmX PPI; SaOS-2 full-length luciferase counterscreen, luminescence; inhibition, % at 8 µM; 6,200 tested, 77% active;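 active means mean inhibition at 8 µM reaching about 37%, which flags the compound as non-specific, limit read from the data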;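 further: p53-null SaOS-2 cells with luciferase driven by a doxycycline-inducible promoter; compound on cells about two nights before reading with doxycycline added after day one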
Numbers without * were called inactive.

`N#CCP(=S)(c1ccccc1)c1ccccc1` gave UBC13 polyUb 0, Mdm2 MdmX PPI 9, UPR XBP1 act -4, Apaf1 inhib 12 and CHOP UPR activ -4.
For COC(=O)C(O)(c1ccc(N=Cc2ccccc2O)c(C)c1)C(F)(F)F (configuration not stated) the results were UBC13 polyUb -4, Mdm2 MdmX PPI 4, UPR XBP1 act -4, Apaf1 inhib 1 and CHOP UPR activ 1.
For COC(=O)C1CN(C#N)N(c2ccc(Cl)cc2)C12c1ccccc1-c1ccccc12 (configuration not stated) the results were UBC13 polyUb 6, Mdm2 MdmX PPI 95*, UPR XBP1 act -7, Apaf1 inhib 21, CHOP UPR activ -10 and Mdm2-MdmX conf 24.
Screening CCOC(=O)C(O)(c1ccc(N(C)C(=O)COc2ccccc2)cc1)C(F)(F)F (configuration not stated) returned UBC13 polyUb 26, Mdm2 MdmX PPI 1, UPR XBP1 act 2, Apaf1 inhib 13 and CHOP UPR activ 0.
CN(C)C(=O)O/N=C(\N)COc1ccc(C(C)(C)C)cc1 was read as UBC13 polyUb -2, Mdm2 MdmX PPI 98*, UPR XBP1 act 4, Apaf1 inhib -10, CHOP UPR activ 2, Mdm2-MdmX conf 96* and Full FLuc ctr 57*.
Screening C[C@H]1CCC/C=C/C2C[C@H](O)CC2[C@H](O)/C=C/C(=O)O1 (some centres not stated) returned UBC13 polyUb -7, Mdm2 MdmX PPI 100*, UPR XBP1 act 14, Apaf1 inhib -1, CHOP UPR activ 107*, Mdm2-MdmX conf 99* and Full FLuc ctr 51*.
For Cc1cc([N+](=O)[O-])c2ccccc2[n+]1[O-] the results were UBC13 polyUb -8, Mdm2 MdmX PPI 99*, UPR XBP1 act -6, Apaf1 inhib -6, CHOP UPR activ -4, Mdm2-MdmX conf 100* and Full FLuc ctr 51*.
Cc1ccnc(NS(=O)(=O)c2ccc(N=Cc3c(O)n(C)c(=O)n(C)c3=O)cc2)n1 was read as UBC13 polyUb -8, Mdm2 MdmX PPI 9, UPR XBP1 act -1, Apaf1 inhib -1 and CHOP UPR activ -1.
Screening C[C@H]1CCC[C@H](O)CCCCCc2cc(O)cc(O)c2C(=O)O1 returned UBC13 polyUb 12, Mdm2 MdmX PPI 30, UPR XBP1 act -6, Apaf1 inhib -1 and CHOP UPR activ -2.
Screening CCCOC(=O)c1ccc(-[n+]2c(-c3ccccc3)cc(-c3ccccc3)cc2-c2ccccc2)cc1 returned UBC13 polyUb 27, Mdm2 MdmX PPI 89*, UPR XBP1 act 4, Apaf1 inhib 47*, CHOP UPR activ 36, Mdm2-MdmX conf 87* and Full FLuc ctr 18.
CNC(C(=O)c1ccccc1)C(OC)c1ccc(C)cc1 (configuration not stated) was read as UBC13 polyUb 12, Mdm2 MdmX PPI -29, UPR XBP1 act -2, Apaf1 inhib -8 and CHOP UPR activ 1.
C[C@H]1CC[C@@H]2[C@@H](C)[C@H]3[C@H](C[C@H]4[C@@H]5CC=C6C[C@@H](O[C@@H]7O[C@H](CO)[C@H](O)[C@H](O[C@@H]8O[C@H](CO)[C@@H](O)[C@H](O)[C@H]8O)[C@H]7O[C@@H]7O[C@@H](C)[C@H](O)[C@@H](O)[C@H]7O)CC[C@]6(C)[C@H]5CC[C@]34C)N2C1 was read as UBC13 polyUb 0, Mdm2 MdmX PPI 60*, UPR XBP1 act 2, Apaf1 inhib -1, CHOP UPR activ 0 and Mdm2-MdmX conf -11.
`Cc1ccc2c(c1)C1CN(C)CCC1N2S(=O)(=O)c1ccccc1` (configuration not stated) gave UBC13 polyUb -11, Mdm2 MdmX PPI -18, UPR XBP1 act -1, Apaf1 inhib 0 and CHOP UPR activ -2.
Screening COC(=O)C1=C(c2c(C)noc2C)C[C@@H]2CC[C@H]1N2C(=O)NCCO returned UBC13 polyUb 2, Mdm2 MdmX PPI 2, UPR XBP1 act 2, Apaf1 inhib -4 and CHOP UPR activ 0.
Screening Cc1ccc(-c2nc(N(C)C3CCN(C)CC3)c3ccccc3n2)cc1 returned UBC13 polyUb 15, Mdm2 MdmX PPI 40, UPR XBP1 act 2, Apaf1 inhib 1 and CHOP UPR activ 1.
For CCN(CC)c1ccc(CNCCc2ccccc2F)cc1 the results were UBC13 polyUb 5, Mdm2 MdmX PPI 54*, UPR XBP1 act -1, Apaf1 inhib -4, CHOP UPR activ 1, Mdm2-MdmX conf 48* and Full FLuc ctr 61*.
Screening C[C@]12CC[C@H](O)C[C@H]1CC[C@@H]1[C@@H]2C[C@@H](O)[C@]2(C)[C@@H](C3=CC(=O)OC3)CC[C@]12O returned UBC13 polyUb -12, Mdm2 MdmX PPI 73*, UPR XBP1 act -8, Apaf1 inhib 19, CHOP UPR activ 2, Mdm2-MdmX conf 73* and Full FLuc ctr 34.
Screening C[C@]12CCC3C(CC[C@H]4C[C@@H](O)CC[C@]34C)C1C[C@@H](Br)[C@H]2O (some centres not stated) returned UBC13 polyUb 7, Mdm2 MdmX PPI -7, UPR XBP1 act -2, Apaf1 inhib -5 and CHOP UPR activ 2.
Screening Cc1ccc(S(=O)(=O)c2nc(-c3ccccc3Cl)oc2N(C)C2CCN(C)CC2)cc1 returned UBC13 polyUb 24, Mdm2 MdmX PPI 72*, UPR XBP1 act 1, Apaf1 inhib 40, CHOP UPR activ 5 and Mdm2-MdmX conf 8.
CC(=O)O[C@H]1[C@H]2O[C@]23[C@@H]2CC[C@]4(O)C[C@@H](O)CC[C@]4(C)C2CC[C@]3(C)[C@H]1c1ccc(=O)oc1 (some centres not stated) was read as UBC13 polyUb 13, Mdm2 MdmX PPI 85*, UPR XBP1 act -5, Apaf1 inhib -4, CHOP UPR activ -1, Mdm2-MdmX conf 64* and Full FLuc ctr 48*.
Screening C=C(C=O)C[C@@H]1C[C@H](O)C2OC3C[C@]4(C)OC5/C=C\CC6OC7C(CC=CCC6OC5CCCC4OC3CC2O1)OC1CC2OC3CC(=O)OC3C[C@@H](C)C[C@@]2(C)OC1C[C@@H]7C (some centres not stated) returned UBC13 polyUb -7, Mdm2 MdmX PPI 100*, UPR XBP1 act -9, Apaf1 inhib 18, CHOP UPR activ -9, Mdm2-MdmX conf 95* and Full FLuc ctr 0.
Screening Cc1cc(O)c2c(c1)OC(C)(C)C1=C2CC(C)CC1 (configuration not stated) returned UBC13 polyUb 2, Mdm2 MdmX PPI 8, UPR XBP1 act -3, Apaf1 inhib 10 and CHOP UPR activ -2.
COc1cc2c(c(OC)c1OC)-c1ccc(O)c(=O)cc1C(NC(C)=O)CC2 (configuration not stated) was read as UBC13 polyUb -4, Mdm2 MdmX PPI 69*, UPR XBP1 act 16, Apaf1 inhib -5, CHOP UPR activ 1, Mdm2-MdmX conf 66* and Full FLuc ctr 110*.

Compound activity: PubChem BioAssay, Sanford-Burnham Center for Chemical Genomics
